Reference: ChEMBL document CHEMBL5143667, “Identification of Aloe-derived natural products as prospective lead scaffolds for SARS-CoV-2 main protease (Mpro) inhibitors” (Bioorg Med Chem Lett, 2022)
Square brackets hold non-standard residues; d marks the D form. Peptide text beside a SMILES is read from it. * marks the point of attachment. Nle = CCCC[C@H](N)C(=O)O; Cbz = O=C(OCc1ccccc1)*

What follows are compounds tested against Replicase polyprotein 1ab (Severe acute respiratory syndrome coronavirus 2, UniProt P0DTD1) (assay: Inhibition of SARS-CoV-2 main protease expressed in Escherichia coli using DABCYL-KTSAVLQ1SGFRKM-E(EDANS)-NH2 peptide as substrate incubated for 30 mins by FRET based assay).
Summary of the method: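 Same FRET set-up with varied inhibitor concentrations: 50 nM Mpro, 10 μM substrate, Tris-HCl/NaCl/EDTA/DTT buffer, pH 7.3, room temperature, read every 2.5 min for 1 h. Initial slopes from first 20 min, % inhibition vs DMSO. IC50 by nonlinear regression, three-parameter dose–response inhibition model. Triplicates, mean ± SD.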

Compared with `CC(=O)Cc1cc(=O)c2c(C)cc(O)c([C@@H]3O[C@H](CO)[C@@H](O)[C@H](O)[C@H]3O)c2o1`, `COc1cc(C)c2c(=O)cc(C[C@@H](C)O)oc2c1[C@@H]1O[C@H](CO)[C@@H](O)[C@H](O)[C@H]1OC(=O)/C=C/c1ccc(O)cc1` is 3.2-fold higher in IC50: 38.9 µM for the first, 125 µM for the second.

First: O=C1CC(=O)c2c(Cl)c(Cl)c(Cl)c(Cl)c21
Second: CCCCCCCCCCCCCCCc1cccc(O)c1C(=O)O [ANACARDIC ACID]
The IC50 of the first is 20-fold higher: 138 µM for the first, 6.8 µM for the second. The second is the more potent here.

Each compound was assayed against Replicase polyprotein 1ab (Severe acute respiratory syndrome coronavirus 2) (UniProt P0DTD1) (assay: Inhibition of SARS-CoV-2 main protease expressed in Escherichia coli using DABCYL-KTSAVLQ1SGFRKM-E(EDANS)-NH2 peptide as substrate at 100 uM incubated for 30 mins by FRET based assay relative to control).
Summary of the method: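 Started by adding substrate–inhibitor mix to enzyme. Ex 360/Em 460 nm every 2.5 min for 1 h. Initial velocity from first 20 min, substrate background subtracted, % inhibition vs DMSO control. Triplicate, mean ± SD.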

First: Cc1c(O)cccc1C(=O)N[C@@H](CSc1ccccc1)[C@H](O)CN1C[C@H]2CCCC[C@H]2C[C@H]1C(=O)NC(C)(C)C
Second: CCC[C@H](NC(=O)[C@@H]1[C@H]2CCC[C@H]2CN1C(=O)[C@@H](NC(=O)[C@@H](NC(=O)c1cnccn1)C1CCCCC1)C(C)(C)C)C(=O)C(=O)NC1CC1
The inhibition of the first is lower: 56.1% for the first, 88.8% for the second.

First: CC(C)C[C@@H](C=O)NC(=O)[C@H](CC(C)C)NC(=O)[C@H](CC(C)C)NC(=O)OCc1ccccc1 (Cbz-Leu-Leu-Leu-aldehyde)
Second: CCCC[C@@H](C=O)NC(=O)[C@H](CC(C)C)NC(=O)OCc1ccccc1
The inhibition of the first is higher: 99% for the first, 97.2% for the second.

Compared with `CC(=O)O/N=C1\C(=O)N(Cc2cc(Cl)ccc2Cl)c2ccc(Cl)cc21`, `CC(NC(=O)Cc1cc(F)cc(F)c1)C(=O)NC1C(=O)N(C)c2ccccc2-c2ccccc21` (stereo unspecified) is lower in inhibition: 61.4% for the first, 53.8% for the second.

First: O=C(O)/C(S)=C/c1c[nH]c2ccc(F)cc12
Second: Cn1cc(/C=C/C(=O)c2cccc(F)c2)cc1/C=C/C(=O)NO
The inhibition of the first is higher: 71.5% for the first, 51.4% for the second.

First: CC(C)(C)C1NC(=O)O[C@@H]2CCC[C@H]2OC/C=C/C(F)(F)c2nc3ccccc3nc2O[C@@H]2C[C@@H](C(=O)N[C@]3(C(=O)NS(=O)(=O)C4(C)CC4)C[C@H]3C(F)F)N(C2)C1=O (stereo partly specified)
Second: C=C[C@H]1C[C@]1(NC(=O)[C@@H]1C[C@@H](Oc2ncc(OC)c3ccc(Cl)cc23)CN1C(=O)[C@@H](NC(=O)OC(C)(C)C)C(C)(C)C)C(=O)NS(=O)(=O)C1CC1
The inhibition of the first is higher: 51.7% for the first, 49.4% for the second.

First: CC(=O)Cc1cc(=O)c2c(C)cc(O)c([C@@H]3O[C@H](CO)[C@@H](O)[C@H](O)[C@H]3O)c2o1
Second: COc1cc(C)c2c(=O)cc(CC(C)=O)oc2c1[C@@H]1O[C@H](CO)[C@@H](O)[C@H](O)[C@H]1OC(=O)/C=C/c1ccc(O)cc1
The inhibition of the first is higher: 80.1% for the first, 60.5% for the second.

Compared with `CC(C)C[C@H](NC(=O)[C@H](Cc1ccccc1)C[C@@H](O)[C@H](Cc1ccccc1)NC(=O)OC(C)(C)C)C(=O)N[C@@H](Cc1ccccc1)C(N)=O`, `CCCC(NC(=O)C(CC(C)C)NC(=O)OCc1ccccc1)C(=O)C(=O)NCc1ccccn1` (stereo unspecified) is higher in inhibition: 65% for the first, 98.3% for the second.

Going from `O=C1CC(=O)c2c(Cl)c(Cl)c(Cl)c(Cl)c21` to `Cc1coc2c1C(=O)C(=O)c1c-2ccc2c1CCCC2(C)C`, the inhibition falls from 94.2% to 53.9%.

First: CCCC[C@@H](C=O)NC(=O)[C@H](CC(C)C)NC(=O)[C@H](CC(C)C)NC(C)=O (Ac-Leu-Leu-[Nle]-aldehyde)
Second: CSCC[C@@H](C=O)NC(=O)[C@H](CC(C)C)NC(=O)[C@H](CC(C)C)NC(C)=O (Ac-Leu-Leu-Met-aldehyde)
The inhibition of the first is lower: 95.2% for the first, 99.8% for the second.

First: CC(C)(C)NC(=O)N[C@H](C(=O)N1C[C@H]2[C@@H]([C@H]1C(=O)NC(CC1CCC1)C(=O)C(N)=O)C2(C)C)C(C)(C)C (stereo partly specified)
Second: CC(=O)N[C@@H](CC(C)C)C(=O)N[C@@H](CC(C)C)C(=O)N[C@H](C=O)CCCNC(=N)N
The inhibition of the first is higher: 97.4% for the first, 59% for the second.

Going from `CC(NC(=O)[C@H](Cc1ccccc1)NC(=O)OCc1ccccc1)C(=O)CF` (stereo partly specified) to `CCOC(=O)C[C@H](NC(=O)[C@@H](NC(=O)[C@H](CCC(=O)OC)NC(=O)[C@H](CC(=O)OCC)NC(=O)OCc1ccccc1)C(C)C)C(=O)CF`, the inhibition rises from 90.1% to 100%.

First: Nc1ccccc1NC(=O)c1ccc(CNc2nccc(-c3cccnc3)n2)cc1
Second: COc1cc(C)c2c(=O)cc(C[C@@H](C)O)oc2c1[C@@H]1O[C@H](CO)[C@@H](O)[C@H](O)[C@H]1OC(=O)/C=C/c1ccc(O)cc1
The inhibition of the first is lower: 66.7% for the first, 72.6% for the second.

Going from `CC1=C(O)C(=O)C=C2C1=CC=C1[C@@]2(C)CC[C@@]2(C)[C@@H]3C[C@](C)(C(=O)O)CC[C@]3(C)CC[C@]12C` to `Cc1cc(C(=O)CN2CCCC2)c(C)n1-c1ccc(F)cc1`, the inhibition falls from 57.7% to 54.8%.

In the case of `CCCCCCCCCCCCCCCc1cccc(O)c1C(=O)O` [ANACARDIC ACID], the inhibition is reported as 96.1%.
